Assay outcomes deposited in PubChem by Sanford-Burnham Center for Chemical Genomics.
In the library only some 0.77% were active in any assay of this set; here they are far more common.
mIAP block: blocks mouse intestinal alkaline phosphatase | purified mouse IAP, CDP-Star luminescence, 30 min | inhibition, % at 10 µM | 330,000 tested, 0.2% active | AID 2806;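 active = inhibition of at least 40% at 10 µM in the primary screen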
bIAP inhibitor: intestinal alkaline phosphatase (bovine) inhibition. purified bovine IAP, CDP-star luminescence, 30 min. inhibition, % at 20 µM. 190,000 tested, under 10 active. AID 1019;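 active = over 50% inhibition of intestinal alkaline phosphatase at 20 µM in the single-dose screen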
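System: purified bovine intestinal alkaline phosphatase (IAP) enzyme; Input: IAP diluted 1/65,000,000 in the well; Measured by: CDP-star luminescence signal; Compound dosing: 20 µM single dose; Incubation: 30 min reaction at room temperature.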
bIAP act: increases bovine intestinal alkaline phosphatase activity; 200,000 tested, 0.17% active; activation factor at 20 µM; purified bovine IAP, CDP-star luminescence, 30 min; stronger effect = higher value; fold of DMSO-control signal, blank-subtracted; AID 1016;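 active = activation factor of 2 or more at 20 µM, a signal rise over negative controls twice the positive control's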
hIAP act: human IAP activation; P09923; purified human IAP, CDP-Star luminescence, 30 min; stronger effect = higher value; 1 = vehicle-only enzyme, 0 = enzyme-free background; activation factor at 10 µM; 330,000 tested, 0.16% active; AID 2524;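 active = activation factor of the enzyme at least 2-fold when tested at 20 µM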
Target sequence (P09923 whole entry, looked up): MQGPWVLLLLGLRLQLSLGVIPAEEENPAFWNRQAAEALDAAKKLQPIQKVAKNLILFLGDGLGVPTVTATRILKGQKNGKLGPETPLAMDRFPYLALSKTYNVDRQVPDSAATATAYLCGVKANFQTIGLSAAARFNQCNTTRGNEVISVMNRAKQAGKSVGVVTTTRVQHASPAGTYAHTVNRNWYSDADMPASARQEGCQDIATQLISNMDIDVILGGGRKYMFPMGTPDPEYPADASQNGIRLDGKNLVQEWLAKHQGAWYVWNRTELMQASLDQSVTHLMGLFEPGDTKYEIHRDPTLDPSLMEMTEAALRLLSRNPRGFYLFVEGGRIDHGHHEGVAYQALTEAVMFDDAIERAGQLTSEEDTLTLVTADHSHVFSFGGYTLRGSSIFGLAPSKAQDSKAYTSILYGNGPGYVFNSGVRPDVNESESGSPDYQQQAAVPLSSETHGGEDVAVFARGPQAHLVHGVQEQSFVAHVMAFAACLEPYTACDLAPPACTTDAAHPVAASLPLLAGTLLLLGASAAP
mIAP activ: increases mouse intestinal alkaline phosphatase activity | AID 2805 | muIAP, CDP-Star luminescence, 30 min; stronger effect = higher value; 1 = vehicle-only enzyme signal, 0 = enzyme-free wells | activation factor at 10 µM | 330,000 tested, 0.24% active;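 active = activation factor of at least 2 at 20 µM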
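also added = chemiluminescent substrate CDP-Star | test system = mouse IAP enzyme | signal = chemiluminescence readout | compound = DMSO-dissolved test compounds | incubation = 30 min at room temperature | benchmarks = DMSO wells, no-enzyme wells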
hIAP block: human IAP inhibition; purified IAP, CDP-Star luminescence, 30 min; inhibition, % at 10 µM; 330,000 tested, 0.12% active; P09923; AID 2544;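 active = inhibition reaching a set limit with compound at 10 µM in the primary screen, cut at about 35% in these data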
hIAP act confirm: human IAP activation confirmation; activation (%Activity, negative = activation), % at 8.3 µM; 880 tested, 10% active; AID 434926; purified IAP, CDP-Star luminescence, 30 min; stronger effect = lower value; shares compounds with hIAP act;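 active = at least twofold enzyme activation in any of six single-dose repeats, which the averaged readout prints as negative percent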
A number is an active result.

How did Cc1ccn2cc(-c3ccc(O)c(O)c3)nc2c1 do in these assays?
mIAP block: inactive; hIAP act: inactive; mIAP activ: inactive; hIAP block: 39.7; hIAP act confirm: inactive

How did Cc1ccc2c(c1)Oc1ccc([N+](=O)[O-])cc1C(=O)N2 do in these assays?
mIAP block: inactive; bIAP inhibitor: inactive; bIAP act: inactive; hIAP act: 2.37; mIAP activ: inactive; hIAP block: inactive; hIAP act confirm: inactive

What do the screens show for `COc1cccc(/C=N/NC(=O)N/N=C/c2cccc(OC)c2O)c1O`?
mIAP block: inactive; hIAP act: 2.51; mIAP activ: inactive; hIAP block: inactive; hIAP act confirm: inactive

What do the screens show for `c1ccc(-c2nnc(CN3CCC4(CC3)OCCO4)o2)cc1`?
mIAP block: inactive; bIAP inhibitor: inactive; bIAP act: inactive; hIAP act: inactive; mIAP activ: inactive; hIAP block: 41.3; hIAP act confirm: inactive

What do the screens show for `CCCCNC(=S)Nc1ccc(C(F)(F)F)cc1`?
mIAP block: inactive; bIAP inhibitor: inactive; bIAP act: inactive; hIAP act: inactive; mIAP activ: 2.2; hIAP block: inactive

Results for COC(=O)c1ccc(C(=O)OC)c(NC(=S)N2CCN(c3ccccn3)CC2)c1 ?
mIAP block: inactive; bIAP inhibitor: inactive; bIAP act: inactive; hIAP act: inactive; mIAP activ: inactive; hIAP block: inactive

What do the screens show for `Cc1ccc(C(=O)CC(c2cccs2)S(=O)(=O)c2ccc(C)cc2)cc1` (stereo not given)?
mIAP block: inactive; bIAP inhibitor: inactive; bIAP act: inactive; hIAP act: inactive; mIAP activ: inactive; hIAP block: inactive

What do the screens show for `O=c1c2ccccc2nc(N/N=C/c2c(O)ccc3ccccc23)n1O`?
mIAP block: inactive; bIAP inhibitor: inactive; bIAP act: inactive; hIAP act: 2.03; mIAP activ: inactive; hIAP block: inactive; hIAP act confirm: -53.7

What do the screens show for `COc1cc(NC(=O)COC(C)=O)cc(OC)c1OC`?
mIAP block: inactive; bIAP inhibitor: inactive; bIAP act: inactive; hIAP act: inactive; mIAP activ: inactive; hIAP block: inactive

How did COc1ccc2nc(NNC(=O)c3cc(=O)c4ccccc4o3)sc2c1 do in these assays?
mIAP block: inactive; bIAP inhibitor: inactive; bIAP act: inactive; hIAP act: 2.24; mIAP activ: inactive; hIAP block: inactive; hIAP act confirm: inactive

How did CCOc1ccc(S(=O)(=O)N(C)C2CCCCC2)cc1 do in these assays?
mIAP block: inactive; hIAP act: inactive; mIAP activ: inactive; hIAP block: inactive

Results for O=C(NNC(=O)c1ccccc1O)c1cc2ccccc2o1 ?
mIAP block: inactive; hIAP act: 2.37; mIAP activ: inactive; hIAP block: inactive; hIAP act confirm: inactive

How did CCOC(=O)c1ccc(NC(=O)C2CCC(CNc3c(N4CCOCC4)c(=O)c3=O)CC2)cc1 (stereo not given) do in these assays?
mIAP block: inactive; hIAP act: inactive; mIAP activ: inactive; hIAP block: inactive

Results for O=C1CC(c2ccccc2F)c2cc3c(cc2N1)CCC3 (stereo not given) ?
mIAP block: inactive; bIAP inhibitor: inactive; bIAP act: inactive; hIAP act: 3.2; mIAP activ: inactive; hIAP block: inactive; hIAP act confirm: inactive

What do the screens show for `COc1ccc(NC(=O)CCCCCN2C(=O)CCC2=O)cc1Cl`?
mIAP block: inactive; bIAP inhibitor: inactive; bIAP act: inactive; hIAP act: inactive; mIAP activ: inactive; hIAP block: inactive

How did S=C(NCCC(c1ccccc1)c1ccccc1)Nc1ccccc1Cl do in these assays?
mIAP block: inactive; bIAP inhibitor: inactive; bIAP act: inactive; hIAP act: inactive; mIAP activ: 5.99; hIAP block: inactive

Results for COc1ccc(NC(=O)Nc2ccc3c(c2)C(=O)N([C@H](C)CO)C[C@H](C)[C@@H](CN(C)S(=O)(=O)c2ccc(OC)cc2)O3)cc1 ?
mIAP block: inactive; hIAP act: inactive; mIAP activ: 2.55; hIAP block: inactive

Results for Cc1c(-c2ccccc2)nc2ccccc2c1C(=O)Oc1ccc([N+](=O)[O-])cc1 ?
mIAP block: inactive; bIAP inhibitor: inactive; bIAP act: inactive; hIAP act: inactive; mIAP activ: inactive; hIAP block: inactive

How did CCOc1ccc(C2NC(=O)C(C#N)=C(S)N2c2ccc(C)cc2)cc1OC (stereo not given) do in these assays?
mIAP block: inactive; bIAP inhibitor: inactive; bIAP act: inactive; hIAP act: 2.03; mIAP activ: inactive; hIAP block: inactive; hIAP act confirm: inactive

How did O=C(NC(=S)Nc1ccccc1N1CCOCC1)c1ccc(-c2cc(Cl)ccc2Cl)o1 do in these assays?
mIAP block: inactive; bIAP inhibitor: inactive; bIAP act: 3.9; hIAP act: inactive; mIAP activ: inactive; hIAP block: inactive

What do the screens show for `COc1cccc(CN2CCC(n3nccc3NC(=O)CCCc3ccccc3)CC2)c1O`?
mIAP block: inactive; hIAP act: inactive; mIAP activ: inactive; hIAP block: inactive

How did Cc1ccc(C)c(S(=O)(=O)N2CCN(C(=O)CCc3c[nH]c4ccccc34)CC2)c1 do in these assays?
mIAP block: inactive; hIAP act: inactive; mIAP activ: inactive; hIAP block: inactive

Results for CC/C(=N\NC(=O)c1nnn(-c2nonc2N)c1CN(C)c1ccccc1)c1ccccc1 ?
mIAP block: inactive; hIAP act: inactive; mIAP activ: inactive; hIAP block: inactive

Results for COCCNC(=S)N=Nc1c(O)[nH]c2ccc([N+](=O)[O-])cc12 ?
mIAP block: inactive; hIAP act: 2.4; mIAP activ: inactive; hIAP block: inactive; hIAP act confirm: inactive

How did CC(NC(=O)NC1CCCCC1)C(c1cccs1)N1CCN(Cc2ccccc2)CC1 (stereo not given) do in these assays?
mIAP block: inactive; bIAP inhibitor: inactive; bIAP act: 3.4; hIAP act: inactive; mIAP activ: inactive; hIAP block: inactive

How did COc1cccc(/C=N/Nc2nn3cnnc3c3ccccc23)c1O do in these assays?
mIAP block: inactive; bIAP inhibitor: inactive; bIAP act: inactive; hIAP act: 2.05; mIAP activ: inactive; hIAP block: inactive; hIAP act confirm: inactive

What do the screens show for `CCOc1ccc(CC(=O)NNC(=S)NC2CCCCC2)cc1OCC`?
mIAP block: inactive; bIAP inhibitor: inactive; bIAP act: inactive; hIAP act: 2.1; mIAP activ: inactive; hIAP block: inactive; hIAP act confirm: -80

What do the screens show for `CCCCC#Cc1cncc(C(=O)N/N=C/c2cccc(OC)c2)c1`?
mIAP block: inactive; hIAP act: inactive; mIAP activ: inactive; hIAP block: 40.2; hIAP act confirm: inactive
